# Laboratory results reported in ChEMBL document CHEMBL1255289, “In vitro antifungal activities of isavuconazole (BAL4815), voriconazole, and fluconazole against 1,007 isolates of zygomycete, Candida, Aspergillus, Fusarium, and Scedosporium species” (2008).
# Key:
# Fusarium [1] = assay: Antifungal activity against Fusarium sp. isolates assessed as lowest compound concentration that produced complete inhibition of microbial growth by CLSI M38-A procedure based assay
# Candida parapsilosis [2] = assay: Antifungal activity against Candida parapsilosis isolates by Etest; type: functional; details: Lodderomyces parapsilosis
# Summary of the method: (§1)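 Etest on RPMI agar with 2% glucose, swab-inoculated with the microdilution spore or yeast suspension taken before its 50-fold dilution. Plates were incubated at 35°C and read at 48 h. The MIC was the ellipse–scale intercept, raised to the next twofold dilution step.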
# Pichia kudriavzevii [3] = assay: Antifungal activity against Candida krusei isolates by Etest; type: functional
# Summary of the method: as §1
# Rhizopus [4] = assay: Antifungal activity against Rhizopus isolates assessed as lowest compound concentration that produced complete inhibition of microbial growth after 24 hrs by CLSI M38-A procedure based assay; type: functional
# Summary of the method: (§2)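 Zygomycete isolates subcultured on potato dextrose or Sabouraud agar, then tested by CLSI M38-A broth microdilution. Drugs were serially diluted in plates at final 0.015–16 µg/ml and incubated at 35°C. Plates were read by eye at 24 h. MIC-0 was the lowest concentration giving complete growth inhibition.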
# Aspergillus niger = assay: Antifungal activity against Aspergillus niger isolates after 48 hrs by CLSI M38-A procedure based assay; type: functional
# Summary of the method: (§3)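 Aspergillus isolates tested by CLSI M38-A broth microdilution at final 0.015–16 µg/ml and 35°C. Plates were read macroscopically at 48 h. The MIC was the lowest concentration producing complete inhibition of growth (MIC-0).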
# Aspergillus terreus = assay: Antifungal activity against Aspergillus terreus isolates by Etest; type: functional
# Summary of the method: as §1
# Absidia = assay: Antifungal activity against Absidia isolates assessed as lowest compound concentration that produced complete inhibition of microbial growth after 24 hrs by CLSI M38-A procedure based assay; type: functional
# Summary of the method: as §2
# Nakaseomyces glabratus = assay: Antifungal activity against Candida glabrata isolates by Etest; type: functional
# Summary of the method: as §1
# Candida parapsilosis [5] = assay: Antifungal activity against Candida parapsilosis isolates after 48 hrs by CLSI M27-A2 procedure based assay; type: functional
# Summary of the method: (§4)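 Candida isolates tested by CLSI M27-A2 broth microdilution at final 0.015–16 µg/ml, or 0.125–128 µg/ml for the comparator azole. Incubation was at 35°C with a visual read at 48 h. MIC-2 was the lowest concentration giving a prominent turbidity drop, about 50% growth inhibition.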
# Scedosporium apiospermum = assay: Antifungal activity against Scedosporium apiospermum isolates by Etest; type: functional
# Summary of the method: as §1
# Cunninghamella [6] = assay: Antifungal activity against Cunninghamella isolates assessed as lowest compound concentration that produced slight growth or approximately 25% of that of growth control after 24 hrs by CLSI M38-A procedure based assay; type: functional
# Summary of the method: (§5)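 Clinical isolates were kept at –70°C as spore suspensions in sterile water and subcultured on potato dextrose or Sabouraud agar before testing. Broth microdilution used DMSO stocks in trays stored at –70°C, with final drug 0.015–16 µg/ml.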
# Syncephalastrum [7] = assay: Antifungal activity against Syncephalastrum isolates assessed as lowest compound concentration that produced slight growth or approximately 25% of that of growth control after 24 hrs by CLSI M38-A procedure based assay; type: functional
# Summary of the method: as §5
# Candida tropicalis [8] = assay: Antifungal activity against Candida tropicalis isolates after 48 hrs by CLSI M27-A2 procedure based assay; type: functional
# Summary of the method: as §4
# Mucor [9] = assay: Antifungal activity against Mucor isolates assessed as lowest compound concentration that produced complete inhibition of microbial growth after 24 hrs by CLSI M38-A procedure based assay; type: functional
# Summary of the method: as §2
# Rhizopus [10] = assay: Antifungal activity against Rhizopus isolates assessed as lowest compound concentration that produced slight growth or approximately 25% of that of growth control after 24 hrs by CLSI M38-A procedure based assay; type: functional
# Summary of the method: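 Rhizopus isolates tested by CLSI M38-A broth microdilution at final 0.015–16 µg/ml, 35°C, read by eye at 24 h.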
# Pichia kudriavzevii [11] = assay: Antifungal activity against Candida krusei isolates after 48 hrs by CLSI M27-A2 procedure based assay; type: functional
# Summary of the method: as §4
# Cunninghamella [12] = assay: Antifungal activity against Cunninghamella isolates assessed as lowest compound concentration that produced complete inhibition of microbial growth after 24 hrs by CLSI M38-A procedure based assay; type: functional
# Summary of the method: as §2
# Lomentospora prolificans = assay: Antifungal activity against Scedosporium prolificans isolates by Etest; type: functional
# Summary of the method: as §1
# Rhizopus [13] = assay: Antifungal activity against Rhizopus isolates by Etest; type: functional
# Summary of the method: (§6)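 Etest. The spore inoculum used for microdilution, taken before the 50-fold dilution, was swabbed onto RPMI agar with 2% glucose, strips applied, and plates held at 35°C and read at 24 h. The MIC was where the inhibition ellipse met the strip scale, rounded up to the next twofold dilution.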
# Mucor [14] = assay: Antifungal activity against Mucor isolates by Etest; type: functional
# Summary of the method: as §6
# Candida tropicalis [15] = assay: Antifungal activity against Candida tropicalis isolates by Etest; type: functional
# Summary of the method: as §1
# Mucor [16] = assay: Antifungal activity against Mucor isolates assessed as lowest compound concentration that produced slight growth or approximately 25% of that of growth control after 24 hrs by CLSI M38-A procedure based assay; type: functional
# Summary of the method: as §5
# Candida = assay: Antifungal activity against Candida sp. isolates by Etest; type: functional
# Summary of the method: as §1
# Aspergillus sp. = assay: Antifungal activity against Aspergillus sp. isolates after 48 hrs by CLSI M38-A procedure based assay; type: functional
# Summary of the method: as §3
# Candida albicans = assay: Antifungal activity against Candida albicans isolates by Etest; type: functional
# Summary of the method: as §1
# Aspergillus flavus = assay: Antifungal activity against Aspergillus flavus isolates by Etest; type: functional
# Summary of the method: as §1
# Fusarium [17] = assay: Antifungal activity against Fusarium sp. isolates assessed as lowest compound concentration that produced slight growth or approximately 25% of that of growth control after 24 hrs by CLSI M38-A procedure based assay; type: functional
# Syncephalastrum [18] = assay: Antifungal activity against Syncephalastrum isolates by Etest; type: functional
# Summary of the method: as §6
# Aspergillus fumigatus = assay: Antifungal activity against Aspergillus fumigatus isolates by Etest; type: functional
# Summary of the method: as §1
# [19] = Lodderomyces parapsilosis, 48 h
smiles,measurement,setting,value
C[C@@H](c1nc(-c2ccc(C#N)cc2)cs1)[C@](O)(Cn1cncn1)c1cc(F)ccc1F [ISAVUCONAZOLE],MFC90,Fusarium [1],>16 µg/mL
same,MIC50,Candida parapsilosis [2],0.004 µg/mL
same,MIC90,Candida parapsilosis [2],0.023 µg/mL
same,MIC,Pichia kudriavzevii [3],0.012 µg/mL
same,MFC50,Rhizopus [4],4 µg/mL
same,MFC90,Rhizopus [4],>16 µg/mL
same,MFC,"Rhizopus [4]; Rhizopus, 24 h",1 µg/mL
same,MIC,"Rhizopus [4]; Rhizopus, 24 h",1 µg/mL
same,MIC50,"Rhizopus [4]; Rhizopus, 24 h",1 µg/mL
same,MIC90,"Rhizopus [4]; Rhizopus, 24 h",16 µg/mL
same,MFC50,Aspergillus niger,1 µg/mL
same,MFC90,Aspergillus niger,2 µg/mL
same,MFC,"Aspergillus niger; Aspergillus niger, 48 h",0.25 µg/mL
same,MIC50,"Aspergillus niger; Aspergillus niger, 48 h",1 µg/mL
same,MIC90,"Aspergillus niger; Aspergillus niger, 48 h",2 µg/mL
same,MIC50,Aspergillus terreus,0.38 µg/mL
same,MIC90,Aspergillus terreus,0.5 µg/mL
same,MFC,Absidia,4 µg/mL
same,MIC,Absidia,1 µg/mL
same,MIC50,Nakaseomyces glabratus,0.094 µg/mL
same,MIC90,Nakaseomyces glabratus,0.38 µg/mL
same,MFC50,Candida parapsilosis [5],4 µg/mL
same,MFC90,Candida parapsilosis [5],16 µg/mL
same,MFC,Candida parapsilosis [5]; [19],0.03 µg/mL
same,MIC,Candida parapsilosis [5]; [19],< 0.015 µg/mL
same,MIC50,Candida parapsilosis [5]; [19],< 0.015 µg/mL
same,MIC90,Candida parapsilosis [5]; [19],0.03 µg/mL
same,MIC,Scedosporium apiospermum,> 32 µg/mL
same,MIC,Cunninghamella [6],0.5 µg/mL
same,MIC,Syncephalastrum [7],0.125 µg/mL
same,MFC50,Candida tropicalis [8],>16 µg/mL
same,MFC90,Candida tropicalis [8],>16 µg/mL
same,MFC,"Candida tropicalis [8]; Candida tropicalis, 48 h",2 µg/mL
same,MIC,"Candida tropicalis [8]; Candida tropicalis, 48 h",< 0.015 µg/mL
same,MIC50,"Candida tropicalis [8]; Candida tropicalis, 48 h",< 0.015 µg/mL
same,MIC90,"Candida tropicalis [8]; Candida tropicalis, 48 h",0.06 µg/mL
same,MFC50,Mucor [9],8 µg/mL
same,MFC90,Mucor [9],>16 µg/mL
same,MFC,"Mucor [9]; Mucor, 24 h",2 µg/mL
same,MIC50,"Mucor [9]; Mucor, 24 h",2 µg/mL
same,MIC90,"Mucor [9]; Mucor, 24 h",16 µg/mL
same,MIC,Rhizopus [10],0.5 µg/mL
same,MIC50,Rhizopus [10],0.5 µg/mL
same,MIC90,Rhizopus [10],4 µg/mL
same,MFC,Pichia kudriavzevii [11],0.5 µg/mL
same,MIC,Pichia kudriavzevii [11],0.125 µg/mL
same,MFC,Cunninghamella [12],16 µg/mL
same,MIC,Cunninghamella [12],2 µg/mL
same,MIC50,Lomentospora prolificans,> 32 µg/mL
same,MIC90,Lomentospora prolificans,> 32 µg/mL
same,MIC50,Rhizopus [13],1 µg/mL
same,MIC90,Rhizopus [13],> 32 µg/mL
same,MIC,Mucor [14],0.19 µg/mL
same,MIC50,Mucor [14],2 µg/mL
same,MIC90,Mucor [14],> 32 µg/mL
same,MIC,Candida tropicalis [15],0.003 µg/mL
same,MIC50,Candida tropicalis [15],0.015 µg/mL
same,MIC90,Candida tropicalis [15],0.125 µg/mL
same,MIC50,Mucor [16],1 µg/mL
same,MIC90,Mucor [16],8 µg/mL
same,MIC,Candida,0.004 µg/mL
same,MFC,Aspergillus sp.,0.25 µg/mL
same,MIC,Aspergillus sp.,0.25 µg/mL
same,MIC50,Candida albicans,0.004 µg/mL
same,MIC90,Candida albicans,0.015 µg/mL
same,MIC,Aspergillus flavus,0.016 µg/mL
same,MIC50,Aspergillus flavus,0.38 µg/mL
same,MIC90,Aspergillus flavus,0.5 µg/mL
same,MIC50,Fusarium [17],16 µg/mL
same,MIC90,Fusarium [17],> 16 µg/mL
same,MIC,Syncephalastrum [18],0.25 µg/mL
same,MIC,Aspergillus fumigatus,0.047 µg/mL
same,MIC50,Aspergillus fumigatus,0.25 µg/mL
same,MIC90,Aspergillus fumigatus,0.5 µg/mL
